Test results published in ChEMBL document CHEMBL5252510, “A Novel Potent Oral Series of VEGFR2 Inhibitors Abrogate Tumor Growth by Inhibiting Angiogenesis” (J Med Chem, 2016).
One block for each compound: values may come before it. Activity calls are given as the source filed them. The rule behind the calls is not given here.

Key:
BaF3 [1] = assay: Antiproliferative activity against mouse BaF3 cells expressing Tel-FGFR3 assessed as cell growth inhibition measured after 72 hrs by Alamar Blue assay; conditions: BaF3, 72 h
[2] = target: Fibroblast growth factor receptor 3 (Homo sapiens) (UniProt P22607); assay: Inhibition of human recombinant GST-fused FGFR3 expressed in baculovirus expression system using poly-Glu-Tyr (4:1) as substrate measured after 10 mins in presence of gamma-[33P]-ATP by scintillation counting analysis
Method in brief: (§1)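 GST-fused kinase domains were expressed in baculovirus and purified on glutathione-Sepharose. 10 min at ambient temperature, stopped with EDTA. Filter binding and scintillation counting. IC50 by linear regression of percent inhibition.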

BaF3 [3] = assay: Antiproliferative activity against mouse BaF3 cells expressing Bcr-ABL assessed as cell growth inhibition measured after 72 hrs by Alamar Blue assay; conditions: BaF3, 72 h
BaF3 [4] = assay: Antiproliferative activity against mouse BaF3 cells expressing PTC3-RET assessed as cell growth inhibition measured after 72 hrs by Alamar Blue assay; conditions: BaF3, 72 h
BaF3 [5] = assay: Antiproliferative activity against mouse BaF3 cells expressing FLT3-ITD assessed as cell growth inhibition measured after 72 hrs by Alamar Blue assay; conditions: BaF3, 72 h
BaF3 [6] = assay: Antiproliferative activity against mouse BaF3 cells assessed as cell growth inhibition measured after 72 hrs by Alamar Blue assay; conditions: BaF3, 72 h
BaF3 [7] = assay: Antiproliferative activity against mouse BaF3 cells expressing ERBB2 V659E mutant assessed as cell growth inhibition measured after 72 hrs by Alamar Blue assay; conditions: BaF3, 72 h
BaF3 [8] = assay: Antiproliferative activity against mouse BaF3 cells expressing Tel-IGF-1R assessed as cell growth inhibition measured after 72 hrs by Alamar Blue assay; conditions: BaF3, 72 h
HUVEC [9] = assay: Antiproliferative activity against VEGF-stimulated HUVEC cells assessed as cell growth inhibition measured after 24 hrs by BrdUrd incorporation based spectrophotometric analysis; conditions: Homo sapiens
HUVEC [10] = assay: Antiproliferative activity against bFGF-stimulated HUVEC cells assessed as cell growth inhibition measured after 24 hrs by BrdUrd incorporation based spectrophotometric analysis; conditions: Homo sapiens
BaF3 [11] = assay: Antiproliferative activity against mouse BaF3 cells expressing Trp-MET assessed as cell growth inhibition measured after 72 hrs by Alamar Blue assay; conditions: BaF3, 72 h
[12] = target: Cyclin-dependent kinase 1 (Homo sapiens) (UniProt P06493); assay: Inhibition of human recombinant GST-fused CDK1 expressed in baculovirus expression system using poly-Glu-Tyr (4:1) as substrate measured after 10 mins in presence of gamma-[33P]-ATP by scintillation counting analysis; method in brief: as §1
[13] = target: Hepatocyte growth factor receptor (Homo sapiens) (UniProt P08581); assay: Inhibition of human recombinant GST-fused c-MET expressed in baculovirus expression system using poly-Glu-Tyr (4:1) as substrate measured after 10 mins in presence of gamma-[33P]-ATP by scintillation counting analysis; method in brief: as §1
BaF3 [14] = assay: Antiproliferative activity against mouse BaF3 cells expressing KIT D816V mutant assessed as cell growth inhibition measured after 72 hrs by Alamar Blue assay; conditions: BaF3, 72 h
BaF3 [15] = assay: Antiproliferative activity against mouse BaF3 cells expressing Tel-PDGFRbeta assessed as cell growth inhibition measured after 72 hrs by Alamar Blue assay; conditions: BaF3, 72 h
BaF3 [16] = assay: Antiproliferative activity against mouse BaF3 cells expressing NPM-ALK assessed as cell growth inhibition measured after 72 hrs by Alamar Blue assay; conditions: BaF3, 72 h
[17] = target: T1, Vascular endothelial growth factor receptor 2 (Homo sapiens, UniProt P35968); assay: Inhibition of human recombinant GST-fused VEGFR2 kinase domain transphosphorylation expressed in baculovirus expression system using poly-Glu-Tyr (4:1) as substrate measured after 10 mins in presence of gamma-[33P]-ATP by scintillation counting analysis
[18] = target: T1, Vascular endothelial growth factor receptor 2; assay: Inhibition of VEGF-induced human VEGFR2 autophosphorylation transfected in CHO cells measured after 2 hrs by chemiluminescence assay; type: cell-based
Mus musculus = assay: Anti-angiogenesis activity in FVB mouse model assessed as inhibition of VEGF-induced tissue weight at 50 mg/kg, po qd treated for 4 to 6 hrs prior to chamber implantation and continuing for 4 days measured after 24 hrs post last dose; type: functional, organism-based; conditions: time 5.0 day
Method in brief: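 Chamber model in female FVB mice: VEGF (2 μg/mL) agar/heparin chambers s.c. in flank, oral dosing once daily starting 4-6 h before implantation and continuing 4 days; vascularized tissue harvested and weighed 24 h after final dose; 6 mice per group.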

IC50 (BaF3 [1]): 1.56 µM | inhibition [2]: Active | IC50 (BaF3 [3]): 7.18 µM | IC50 (BaF3 [4]): 0.297 µM | IC50 (BaF3 [5]): 0.035 µM | IC50 (BaF3 [6]): > 10 µM | IC50 (BaF3 [7]): 3.85 µM | IC50 (BaF3 [8]): 1.29 µM | IC50 (BaF3 [11]): 5.12 µM | inhibition [12]: Active | inhibition [13]: Active | IC50 (BaF3 [14]): 1.47 µM | IC50 (BaF3 [15]): 0.0023 µM | IC50 (BaF3 [16]): 1.15 µM
SMILES: CCN(CC)CCNC(=O)c1c(C)[nH]c(/C=C2\C(=O)Nc3ccc(F)cc32)c1C [SUNITINIB]
IC50 (HUVEC [9]): 0.007 µM | IC50 (HUVEC [10]): > 3 µM

IC50 [17]: 0.003 µM | IC50 [18]: 0.23 µM
SMILES: CCN1CCN(Cc2ccc(NC(=O)Nc3ccc(Oc4cc(NC)ncn4)cc3)cc2C(F)(F)F)CC1 [AST-487]

SMILES: Cc1[nH]c(/C=C2\C(=O)Nc3ccccc32)c(C)c1CCC(=O)O
Activity (Mus musculus): Active
